Assay results: ChEMBL document CHEMBL3124806, “Imidazopyridine-fused [1,3]-diazepinones: synthesis and antiproliferative activity” (Eur J Med Chem, 2014)

Experiments:
Type in all cases: functional
T47D = test: Cytotoxicity against human T47D cells assessed as cell growth at 10 uM after 48 hrs by SRB assay relative to untreated control; conditions: read-out: Activity
How it was run: (§1)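 NCI-60 single-dose screen. Compounds were added to the cultures at 10 μM and incubated for 48 h. The end point was sulforhodamine B protein staining read spectrophotometrically. Growth is reported as percent of untreated control cells.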

BT-549 = test: Cytotoxicity against human BT549 cells assessed as cell growth at 10 uM after 48 hrs by SRB assay relative to untreated control; conditions: BT-549, 48 h, read-out: Activity
How it was run: (§2)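 NCI-60 panel screen at a single concentration of 10 μM with 48 h incubation. Cell density measured by sulforhodamine B protein-binding dye and read spectrophotometrically. Growth expressed as percent of untreated control cells.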

[1] = Cytotoxicity against human Hs578T cells assessed as cell growth at 10 uM after 48 hrs by SRB assay relative to untreated control; conditions: Hs-578T, read-out: Activity; how it was run: as §2
MDA-MB-231 = test: Cytotoxicity against human MDA-MB-231 cells assessed as cell growth at 10 uM after 48 hrs by SRB assay relative to untreated control; conditions: MDA-MB-231, 48 h, read-out: Activity
How it was run: (§3)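 NCI-60 one-dose screen: each agent added at 10 µM, cultures incubated 48 h. Endpoint by sulforhodamine B protein-binding dye read spectrophotometrically; growth expressed as percent of untreated control cells.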

[2] = Cytotoxicity against human UO31 cells assessed as cell growth at 10 uM after 48 hrs by SRB assay relative to untreated control; conditions: UO-31, 48 h, read-out: Activity; how it was run: as §1
SN12C = test: Cytotoxicity against human SN12C cells assessed as cell growth at 10 uM after 48 hrs by SRB assay relative to untreated control; conditions: read-out: Activity; how it was run: as §1
RXF 393 = test: Cytotoxicity against human RXF393 cells assessed as cell growth at 10 uM after 48 hrs by SRB assay relative to untreated control; conditions: RXF 393, 48 h, read-out: Activity; how it was run: as §3
CAKI-1 = test: Cytotoxicity against human Caki1 cells assessed as cell growth at 10 uM after 48 hrs by SRB assay relative to untreated control; conditions: CAKI-1, 48 h, read-out: Activity; how it was run: as §2
ACHN = test: Cytotoxicity against human ACHN cells assessed as cell growth at 10 uM after 48 hrs by SRB assay relative to untreated control; conditions: read-out: Activity; how it was run: as §2
SK-OV-3 = test: Cytotoxicity against human SKOV3 cells assessed as cell growth at 10 uM after 48 hrs by SRB assay relative to untreated control; conditions: SK-OV-3, 48 h, read-out: Activity; how it was run: as §1
[3] = Cytotoxicity against human NCI-ADR-RES cells assessed as cell growth at 10 uM after 48 hrs by SRB assay relative to untreated control; conditions: read-out: Activity; how it was run: as §3
OVCAR-8 = test: Cytotoxicity against human OVCAR8 cells assessed as cell growth at 10 uM after 48 hrs by SRB assay relative to untreated control; conditions: OVCAR-8, 48 h, read-out: Activity; how it was run: as §3
[4] = Cytotoxicity against human OVCAR5 cells assessed as cell growth at 10 uM after 48 hrs by SRB assay relative to untreated control; conditions: OVCAR-5, 48 h, read-out: Activity; how it was run: as §3
[5] = Cytotoxicity against human OVCAR4 cells assessed as cell growth at 10 uM after 48 hrs by SRB assay relative to untreated control; conditions: OVCAR-4, 48 h, read-out: Activity; how it was run: as §3
OVCAR-3 = test: Cytotoxicity against human OVCAR3 cells assessed as cell growth at 10 uM after 48 hrs by SRB assay relative to untreated control; conditions: OVCAR-3, 48 h, read-out: Activity; how it was run: as §3
[6] = Cytotoxicity against human UACC257 cells assessed as cell growth at 10 uM after 48 hrs by SRB assay relative to untreated control; conditions: UACC-257, 48 h, read-out: Activity; how it was run: as §1
SK-MEL-5 = test: Cytotoxicity against human SK-MEL-5 cells assessed as cell growth at 10 uM after 48 hrs by SRB assay relative to untreated control; conditions: SK-MEL-5, 48 h, read-out: Activity; how it was run: as §1
SK-MEL-28 = test: Cytotoxicity against human SK-MEL-28 cells assessed as cell growth at 10 uM after 48 hrs by SRB assay relative to untreated control; conditions: SK-MEL-28, 48 h, read-out: Activity; how it was run: as §1
SK-MEL-2 = test: Cytotoxicity against human SK-MEL-2 cells assessed as cell growth at 10 uM after 48 hrs by SRB assay relative to untreated control; conditions: SK-MEL-2, 48 h, read-out: Activity; how it was run: as §3
M14 = test: Cytotoxicity against human M14 cells assessed as cell growth at 10 uM after 48 hrs by SRB assay relative to untreated control; conditions: M14, 48 h, read-out: Activity; how it was run: as §2
SNB-19 = test: Cytotoxicity against human SNB19 cells assessed as cell growth at 10 uM after 48 hrs by SRB assay relative to untreated control; conditions: SNB-19, 48 h, read-out: Activity; how it was run: as §1
SF-539 = test: Cytotoxicity against human SF539 cells assessed as cell growth at 10 uM after 48 hrs by SRB assay relative to untreated control; conditions: SF-539, 48 h, read-out: Activity; how it was run: as §3
HT-29 = test: Cytotoxicity against human HT-29 cells assessed as cell growth at 10 uM after 48 hrs by SRB assay relative to untreated control; conditions: HT-29, 48 h, read-out: Activity; how it was run: as §2
HCT-15 = test: Cytotoxicity against human HCT15 cells assessed as cell growth at 10 uM after 48 hrs by SRB assay relative to untreated control; conditions: HCT-15, 48 h, read-out: Activity; how it was run: as §2
HCC 2998 = test: Cytotoxicity against human HCC2998 cells assessed as cell growth at 10 uM after 48 hrs by SRB assay relative to untreated control; conditions: HCC 2998, 48 h, read-out: Activity; how it was run: as §2
COLO 205 = test: Cytotoxicity against human COLO205 cells assessed as cell growth at 10 uM after 48 hrs by SRB assay relative to untreated control; conditions: COLO 205, 48 h, read-out: Activity; how it was run: as §2
NCI-H522 = test: Cytotoxicity against human NCI-H522 cells assessed as cell growth at 10 uM after 48 hrs by SRB assay relative to untreated control; conditions: NCI-H522, 48 h, read-out: Activity; how it was run: as §3
NCI-H460 = test: Cytotoxicity against human NCI-H460 cells assessed as cell growth at 10 uM after 48 hrs by SRB assay relative to untreated control; conditions: NCI-H460, 48 h, read-out: Activity; how it was run: as §3
NCI-H322M = test: Cytotoxicity against human NCI-H322M cells assessed as cell growth at 10 uM after 48 hrs by SRB assay relative to untreated control; conditions: read-out: Activity; how it was run: as §3
NCI-H226 = test: Cytotoxicity against human NCI-H226 cells assessed as cell growth at 10 uM after 48 hrs by SRB assay relative to untreated control; conditions: NCI-H226, 48 h, read-out: Activity; how it was run: as §3
HOP-92 = test: Cytotoxicity against human HOP92 cells assessed as cell growth at 10 uM after 48 hrs by SRB assay relative to untreated control; conditions: HOP-92, 48 h, read-out: Activity; how it was run: as §2
CCRF-CEM = test: Cytotoxicity against human CCRF-CEM cells assessed as cell growth at 10 uM after 48 hrs by SRB assay relative to untreated control; conditions: read-out: Activity; how it was run: as §2

Row | Compound | growth at 10 µM (T47D) [%] | growth at 10 µM (BT-549) [%] | growth at 10 µM [1] [%] | growth at 10 µM (MDA-MB-231) [%] | growth at 10 µM [2] [%] | growth at 10 µM (SN12C) [%] | growth at 10 µM (RXF 393) [%] | growth at 10 µM (CAKI-1) [%] | growth at 10 µM (ACHN) [%] | growth at 10 µM (SK-OV-3) [%] | growth at 10 µM [3] [%] | growth at 10 µM [4] [%] | growth at 10 µM [5] [%] | growth at 10 µM (OVCAR-3) [%] | growth at 10 µM [6] [%] | growth at 10 µM (SK-MEL-5) [%] | growth at 10 µM (SK-MEL-28) [%] | growth at 10 µM (SK-MEL-2) [%] | growth at 10 µM (M14) [%] | growth at 10 µM (SNB-19) [%] | other results
1 | Cc1ccc(C2=Nc3nc4ccccn4c3C(=O)[C@H](C)N2)cc1 | 103 | 85.7 | 94.8 | 79.7 | 45.9 | 93.9 | 105 | 86.1 | 81 | 90.2 | 79.6 | 94 | 88.7 | 90.4 | 90.3 | 81.7 | 88.9 | 69.5 | 87 | 95.5 | growth at 10 µM (OVCAR-8): 93.8%; growth at 10 µM (SF-539): 90%; growth at 10 µM (HT-29): 82.8%; growth at 10 µM (HCT-15): 71.9%; growth at 10 µM (HCC 2998): 104%; growth at 10 µM (COLO 205): 80.4%; growth at 10 µM (NCI-H522): 66.5%; growth at 10 µM (NCI-H460): 94.5%; growth at 10 µM (NCI-H322M): 81.7%; growth at 10 µM (NCI-H226): 80.5%; growth at 10 µM (HOP-92): 66.3%; growth at 10 µM (CCRF-CEM): 85.2%
2 | Cc1ccc(C2=Nc3nc4ccccn4c3C(=O)[C@H](Cc3ccccc3)N2)cc1 | 96.5 | 88.3 | 96.2 | 93.7 | 77 | 104 | 95.7 | 76.8 | 92.1 | 109 | 87.1 | 99.2 | 102 | 99.3 | 91.1 | 86.5 | 109 | 105 | 97.7 | 96.4 | growth at 10 µM (OVCAR-8): 92.9%; growth at 10 µM (SF-539): 98.8%; growth at 10 µM (HT-29): 114%; growth at 10 µM (HCT-15): 78%; growth at 10 µM (HCC 2998): 106%; growth at 10 µM (COLO 205): 113%; growth at 10 µM (NCI-H522): 98.1%; growth at 10 µM (NCI-H460): 103%; growth at 10 µM (NCI-H322M): 104%; growth at 10 µM (NCI-H226): 88.2%; growth at 10 µM (HOP-92): 88.3%; growth at 10 µM (CCRF-CEM): 103%
3 | Cc1ccccc1C1=Nc2nc3ccccn3c2C(=O)[C@H](Cc2ccccc2)N1 | 104 | 96.9 | 102 | 104 | 80.6 | 107 | 105 | 88.8 | 94.5 | 111 | 95.4 | 101 | 98.7 | 108 | 87.3 | 103 | 113 | 115 | 102 | 109 | growth at 10 µM (OVCAR-8): 92.8%; growth at 10 µM (SF-539): 99.4%; growth at 10 µM (HT-29): 115%; growth at 10 µM (HCT-15): 100%; growth at 10 µM (HCC 2998): 99.9%; growth at 10 µM (COLO 205): 107%; growth at 10 µM (NCI-H522): 121%; growth at 10 µM (NCI-H460): 103%; growth at 10 µM (NCI-H322M): 106%; growth at 10 µM (NCI-H226): 99%; growth at 10 µM (HOP-92): 90.5%; growth at 10 µM (CCRF-CEM): 105%
4 | C[C@@H]1NC(c2ccccc2)=Nc2nc3ccccn3c2C1=O | 92.8 | 93.2 | 93.8 | 89.8 | 82.5 | 112 | 104 | 81.8 | 97.5 | 101 | 97.4 | 114 | 103 | 103 | 121 | 99.2 | 113 | 110 | 99.8 | 106 | growth at 10 µM (SF-539): 108%; growth at 10 µM (HT-29): 113%; growth at 10 µM (HCT-15): 104%; growth at 10 µM (HCC 2998): 90.9%; growth at 10 µM (COLO 205): 109%; growth at 10 µM (NCI-H522): 95.4%; growth at 10 µM (NCI-H460): 104%; growth at 10 µM (NCI-H322M): 102%; growth at 10 µM (NCI-H226): 88%; growth at 10 µM (HOP-92): 75.5%; growth at 10 µM (CCRF-CEM): 104%
